Results from article PMC6431292 (Journal of molecular biology, 2018).
Residue numbers refer to the chain shown, from its start.

Assays:
Type in all cases: binding
[1] = molecular target: T1, BLVRB (biliverdin reductase B) (Homo sapiens, UniProt P30043); assay: NMR titration
T1 sequence (P30043 1-206): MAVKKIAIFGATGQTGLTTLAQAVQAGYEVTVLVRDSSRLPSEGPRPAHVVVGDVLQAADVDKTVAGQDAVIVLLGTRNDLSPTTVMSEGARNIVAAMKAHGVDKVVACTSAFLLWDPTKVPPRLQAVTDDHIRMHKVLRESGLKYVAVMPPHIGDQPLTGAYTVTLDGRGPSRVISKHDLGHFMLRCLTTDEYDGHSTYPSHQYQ

[2] = molecular target: T1, BLVRB (biliverdin reductase B); assay: isothermal titration calorimetry
[3] = molecular target: T2, BLVRB (biliverdin reductase B) (Homo sapiens, UniProt P30043, R78A); assay: isothermal titration calorimetry
T2 sequence (P30043 1-206 R78A): T1 sequence (P30043 1-206) with R78A
Summary of the method: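 Human BLVRB (R78A mutant) expressed in E. coli BL21/DE3 with a cleavable N-terminal His-tag, Ni-purified under denaturing conditions, refolded by dialysis, tag removed, then gel-filtered. ITC used 100 μM enzyme in the cell, titrated with reduced or oxidized coenzyme (freshly prepared) at 1 mM. Buffer was 50 mM Bis–Tris pH 6.5, 50 mM NaCl, 1 mM DTT, at 20 °C. Runs were done in duplicate.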

Row | Structure (SMILES) | Kd [1] [µM] | Kd [2] [µM] | Kd [3] [µM]
1 | Cc1cc2nc3c(=O)[nH]c(=O)nc-3n(C[C@H](O)[C@H](O)[C@H](O)COP(=O)(O)OP(=O)(O)OC[C@H]3O[C@@H](n4cnc5c(N)ncnc54)[C@H](O)[C@@H]3O)c2cc1C [FAD] | 590 ± 80 |  | 
2 | NC(=O)C1=CN([C@@H]2O[C@H](COP(=O)(O)OP(=O)(O)OC[C@H]3O[C@@H](n4cnc5c(N)ncnc54)[C@H](OP(=O)(O)O)[C@@H]3O)[C@@H](O)[C@H]2O)C=CC1 [NADPH] |  | 0.3 ± 0.2 | 
3 | NC(=O)c1ccc[n+]([C@@H]2O[C@H](COP(=O)(O)OP(=O)(O)OC[C@H]3O[C@@H](n4cnc5c(N)ncnc54)[C@H](OP(=O)(O)O)[C@@H]3O)[C@@H](O)[C@H]2O)c1 [NADP^+] |  | 0.4 ± 0.2 | 2.8 ± 0.2
